Active and inactive are the calls of the source. No cut-off for these calls is given here.
What was measured:
[1] = Metabolic stability in mouse liver microsomes assessed as parent compound remaining after 30 mins; format: ADME, Microsome; settings: for remaining at 0.5 h: liver microsomes, read-out: Stabilty; for Stabilty: microsomes, 0.5 h
How it was run: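 Compound incubated with mouse liver microsomes for 30 minutes at 37 °C, with dextromethorphan as positive control. Read-out is the percentage of unmodified compound remaining at 30 min.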

[2] = Metabolic stability in mouse liver microsomes assessed as half life; format: ADME, Microsome; settings: for half-life: liver microsomes
How it was run: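 Half-life in mouse liver microsome assays was calculated from the amount of compound remaining over time, with dextromethorphan as positive control.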

SH-SY5Y [3] = assay: Induction of heat shock response in human SH-SY5Y cells assessed as effect on HSP90 expression at 3 to 30 uM incubated for 24 hrs by Western blot analysis; format: cell-based; settings: dose 3-30 µM
How it was run: (§1)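 Cells treated for 24 h at the indicated concentrations, then lysed; total tau, Hsp72 and Hsp90 levels analyzed by Western blot. HeLaC3 cells over-express 0N4R tau. SH-SY5Y cells express tau at physiological levels.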

HeLa C3 = assay: Inhibition of HSP70 in human HeLa C3 cells assessed as degradation of tau at >10 uM incubated for 24 hrs by Western blot analysis; format: cell-based; settings: dose microM >10, time 24.0 hrs; how it was run: as §1
SH-SY5Y [4] = assay: Induction of heat shock response in human SH-SY5Y cells assessed as effect on HSP72 expression at 3 to 30 uM incubated for 24 hrs by Western blot analysis; format: cell-based; settings: dose 3-30 µM; how it was run: as §1
[5] = Induction of heat shock response in human HeLa C3 cells assessed as effect on HSP72 expression at 3 to 30 uM incubated for 24 hrs by Western blot analysis; format: cell-based; settings: hela c3, 24 h, dose 3-30 µM; how it was run: as §1
SH-SY5Y [6] = assay: Inhibition of HSP70 in human SH-SY5Y cells assessed as degradation of tau at 3 to 30 uM incubated for 24 hrs by Western blot analysis relative to control; format: cell-based; settings: dose 3-30 µM; how it was run: as §1
[7] = Induction of heat shock response in human HeLa C3 cells assessed as effect on HSP90 expression at 3 to 30 uM incubated for 24 hrs by Western blot analysis; format: cell-based; settings: hela c3, 24 h, dose 3-30 µM; how it was run: as §1

| Compound | remaining at 0.5 h [1] [%] | also measured |
| --- | --- | --- |
| CCn1c(=O)/c(=C2\Sc3c(Cl)cccc3N2C)s/c1=C\c1ccccn1 | 17 |  |
| CCn1c(=O)/c(=C2\Sc3ccc(F)cc3N2C)s/c1=C\c1ccccn1 | 19 |  |
| CCn1c(=O)/c(=C2\Sc3ccccc3N2C)s/c1=C\c1ccccn1 |  | half-life [2]: < 3 min; Stabilty ([1]; BLD = below limit of detection): Bld |
| CCn1c(=O)/c(=C2\Sc3cccc(F)c3N2C)s/c1=C\c1ccccn1 | 12 |  |
| CCn1c(=O)/c(=C2\Sc3c(Cl)cccc3N2C)s/c1=C\c1ccncc1 |  | Stabilty [1]: Nd(Insoluble) |
| CCn1c(=O)/c(=C2\Sc3cccc(F)c3N2C)s/c1=C\c1ccncc1 | 33 |  |
| CCn1c(=O)/c(=C2\Sc3c(F)cccc3N2C)s/c1=C\c1ccccn1 | 12 |  |
| CCn1c(=O)/c(=C2\Sc3cc(F)ccc3N2C)s/c1=C\c1ccccn1 | 5 |  |
| COc1ccc2c(c1)[C@]13CCCC[C@@H]1[C@H](C2)N(C)CC3 [DEXTROMETHORPHAN] |  | half-life [2]: 25 min |
| CCn1c(=O)/c(=C2\Sc3ccccc3N2C)s/c1=C\c1ccncc1 | 6 |  |
| CCn1c(=O)/c(=C2\Sc3ccc(Cl)cc3N2C)s/c1=C\c1ccccn1 | 37 | half-life [2]: 17 min |
| CCn1c(=O)/c(=C2\Sc3cccc(Cl)c3N2C)s/c1=C\c1ccccn1 | 38 | half-life [2]: 23 min |
| CCn1c(=O)/c(=C2\Sc3cc(Cl)ccc3N2C)s/c1=C\c1ccncc1 | 39 | half-life [2]: 22 min |
| CCn1c(=O)/c(=C2\Sc3cccc(Cl)c3N2C)s/c1=C\c1ccncc1 |  | Stabilty [1]: Nd(Insoluble) |
| CCn1c(=O)/c(=C2\Sc3cc(F)ccc3N2C)s/c1=C\c1ccncc1 | 13 |  |
| CCn1c(=O)/c(=C2\Sc3cc(Cl)ccc3N2C)s/c1=C\c1ccccn1 | 13 |  |
| CCn1c(=O)/c(=C2\Sc3ccc(Cl)cc3N2C)s/c1=C\c1ccncc1 | 52 | Activity (SH-SY5Y [3]): Non-Toxic; inhibition (HeLa C3): Active; Activity (SH-SY5Y [4]): Non-Toxic; t1/2 ([2]; microsomes): 36 min; Activity [5]: Non-Toxic; inhibition (SH-SY5Y [6]): 80%; Activity [7]: Non-Toxic |
| CCn1c(=O)/c(=C2\Sc3c(F)cccc3N2C)s/c1=C\c1ccncc1 | 30 |  |
| CCn1c(=O)/c(=C2\Sc3ccc(F)cc3N2C)s/c1=C\c1ccncc1 | 23 |  |
